Experimental data as given in ChEMBL document CHEMBL1124422, “Antitumor and antiviral activity of synthetic alpha- and beta-ribonucleosides of certain substituted pyrimido[5,4-d]pyrimidines: a new synthetic strategy for exocyclic aminonucleosides” (1989).

How the values were obtained:
[1] = Effect on de novo purine biosynthesis when [14C]-formate was incorporated to WI-L2 cells at 25 uM with preincubation time of 4 h; type: functional, Homo sapiens
Outline: (§1)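 WI-L2 cells (or adenosine kinase-deficient mutant) kept in log phase in RPMI 1640 with 5% dialyzed FBS, 20 mM NaHEPES pH 7.5, 2 mM glutamine; preincubated with drug at 37 °C, then labeled with [14C]formate. De novo purine synthesis read as [14C]formate incorporation into cellular (hot acid-soluble) and excreted purines, scored as inhibition.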

WIL2 = assay: Inhibitory concentration of compound that inhibits tumor cell growth by 50% in Human B-lymphoblast (WI-L) cell line; type: functional; conditions: read-out: ID50 (the source's name)
Outline: (§2)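 Incubation was 3 days for L1210 and WI-L2 and 5 days for LoVo/L. MTT was added for 2 to 5 h and formazan was read by absorbance. ID50 is the concentration giving 50% of untreated control growth.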

LoVo = assay: Inhibitory concentration of compound that inhibits tumor cell growth by 50% in Human colon carcinoma (LoVo/L) cell line; type: functional; conditions: read-out: ID50 (the source's name); outline: as §2
Homo sapiens [2] = organism: Homo sapiens; assay: Effect on de novo purine biosynthesis when [14C]-formate was incorporated to WI-L2 media at 0.25 uM with pre-incubation time of 8 h; type: functional; outline: as §1
L1210 = assay: Inhibitory concentration of compound that inhibits tumor cell growth by 50% in Murine leukemia (L1210) cell line; type: functional; conditions: Mus musculus, read-out: ID50 (the source's name); outline: as §2
Vero [3] = assay: In vitro antiviral activity against herpes simplex virus type 2 (MS strain) cell line in Vero cells; type: functional, Chlorocebus sabaeus
Vero [4] = assay: In vitro antiviral activity against Parainfluenza 3 (C243 strain)cell line in Vero cells; type: functional, Chlorocebus sabaeus
[5] = Effect on de novo purine biosynthesis when [14C]formate was incorporated to WI-L2 cells at 0.25 uM with preincubation time of 8 h; type: functional, Homo sapiens; outline: as §1
Homo sapiens [6] = organism: Homo sapiens; assay: Effect on de novo purine biosynthesis when [14C]-formate was incorporated to WI-L2 media at 2.5 uM with pre-incubation time of 8 h; type: functional; outline: as §1
[7] = Effect on de novo purine biosynthesis when [14C]formate was incorporated to WI-L2 cells at 2.5 uM with preincubation time of 8 h; type: functional, Homo sapiens; outline: as §1
HeLa = assay: In vitro antiviral activity against Vaccinia virus (Elstree strain) cell line in HeLa cells; type: functional, Homo sapiens
[8] = Effect on de novo purine biosynthesis when [14C]formate was incorporated to fraction WI-L2 cells at 25 uM with preincubation time of 4 h; type: functional, Homo sapiens; outline: as §1
Homo sapiens [9] = organism: Homo sapiens; assay: Effect on de novo purine biosynthesis when [14C]formate was incorporated to WI-L2 media at 0.25 uM with preincubation time of 8 h; type: functional; outline: as §1
Vero [10] = assay: In vitro antiviral activity against Parainfluenza 3 (C243 strain) cell line in Vero cells; type: functional, Chlorocebus sabaeus
Homo sapiens [11] = organism: Homo sapiens; assay: Effect on de novo purine biosynthesis when [14C]formate was incorporated to WI-L2 media at 2.5 uM with preincubation time of 8 h; type: functional; outline: as §1
[12] = Effect on de novo purine biosynthesis when [14C]formate was incorporated to WI-L2 cells at 50 uM with preincubation time of 8 h; type: functional, Homo sapiens
Outline: (§3)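 Cells were preincubated with drug at 37 °C, then labelled with [14C]formate. De novo purine synthesis was read as label incorporated into cellular and excreted purines (hot acid-soluble fraction).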

Homo sapiens [13] = organism: Homo sapiens; assay: Effect on de novo purine biosynthesis when [14C]formate was incorporated to WI-L2 media at 50 uM with preincubation time of 8 h; type: functional
Outline: (§4)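 WI-L2 cells preincubated with drug at 37 °C before [14C]formate labeling. Read-out: [14C]formate incorporation into cellular and excreted purines (hot acid-soluble fraction). Cells grown in RPMI 1640 with 5% dialyzed fetal bovine serum, 20 mM NaHEPES pH 7.5, 2 mM glutamine, and kept in log phase between 0.5 and 12×10^5 cells/mL.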

[14] = Effect on de novo purine biosynthesis when [14C]-formate was incorporated into WI-L2 cells at 50 uM with pre-incubation time of 8 h; type: functional, Homo sapiens; outline: as §3
Homo sapiens [15] = organism: Homo sapiens; assay: Effect on de novo purine biosynthesis when [14C]-formate was incorporated into WI-L2 media at 50 uM with pre-incubation time of 8 h; type: functional; outline: as §4

COc1ncnc2c(N[C@@H]3O[C@H](CO)[C@@H](O)[C@H]3O)ncnc12
Control [1]: 4.3%
IC50 (WIL2): 60 nM
IC50 (LoVo): 280 nM
Control (Homo sapiens [2]): 63%
IC50 (L1210): 40 nM
Virus rating (Vero [3]): 0.2
Virus rating (Vero [4]): 0.7
Control [5]: 41.9%
Control (Homo sapiens [6]): 41.8%
Control [7]: 2.7%
Virus rating (HeLa): 1

COc1ncnc2c(N[C@H]3O[C@H](CO)[C@@H](O)[C@H]3O)ncnc12
IC50 (WIL2): 2500 nM
IC50 (LoVo): 18700 nM
IC50 (L1210): 2900 nM
Control [8]: 98.2%
Virus rating (Vero [3]): 0.1
Virus rating (Vero [4]): 0.7
Virus rating (HeLa): 0.9

Nc1nc(NC2O[C@H](CO)[C@@H](O)[C@H]2O)c2ncnc(N)c2n1 (some centres not stated)
Control (Homo sapiens [9]): 89.8%
Control [7]: 91.2%

Nc1ncnc2c(N[C@@H]3O[C@H](CO)[C@@H](O)[C@H]3O)ncnc12
Virus rating (Vero [10]): 0.7
IC50 (WIL2): 200 nM
IC50 (LoVo): 7000 nM
IC50 (L1210): 800 nM
Control (Homo sapiens [9]): 71.9%
Virus rating (Vero [3]): 0.8
Control [5]: 79.5%
Control [7]: 29.9%
Virus rating (HeLa): 1.3
Control (Homo sapiens [11]): 54.6%

Nc1ncnc2c(N[C@H]3O[C@H](CO)[C@@H](O)[C@H]3O)ncnc12
IC50 (WIL2): 250 nM
IC50 (LoVo): 1000 nM
IC50 (L1210): 380 nM
Virus rating (Vero [3]): 0.2
Virus rating (Vero [4]): 1.4
Virus rating (HeLa): 1

CN(C)c1ncnc2c(NC3O[C@H](CO)[C@@H](O)[C@H]3O)ncnc12 (some centres not stated)
Control [12]: 50.7%
Control (Homo sapiens [13]): 85.8%

Nc1ncnc2c(NC3O[C@H](CO)[C@@H](O)[C@H]3O)nc(Cl)nc12 (some centres not stated)
Control [14]: 16.4%
Control (Homo sapiens [15]): 43.4%

OC[C@H]1OC(Nc2ncnc3c(O)ncnc23)[C@H](O)[C@@H]1O (some centres not stated)
Control [12]: 98.2%
Control (Homo sapiens [13]): 106%
